Test results reported in ChEMBL document CHEMBL4190396, “Discovery of Novel Small-Molecule Inhibitors of NF-κB Signaling with Antiinflammatory and Anticancer Properties” (J Med Chem, 2018).
Calls of active or inactive are those of the source. The calls are words filed in the database; no cut-off is given here.

What was measured:
[1] = test system: HeLa; test: Cell cycle arrest in human HeLa cells assessed as accumulation at G2/M phase at 5 uM after 24 hrs by propidium iodide staining based flow cytometry (reference value: 15.7%); assay type: functional
Summary of the method: (§1)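 HeLa cells, 3×10^5/well, attached overnight, switched to serum-free medium for synchronisation, then DMSO or 5, 10, 20 µM for 24 h; cells fixed, PI-stained, G0/G1, S and G2/M fractions by flow cytometry; n = 3, mean ± SD.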

[2] = target: Tyrosine-protein kinase SYK (Homo sapiens) (UniProt P43405); test: Inhibition of wild-type human partial length SYK (D354 to N635 residues) expressed in bacterial expression system assessed as residual activity at 10 uM by Kinomescan method
[3] = target: Inhibitor of nuclear factor kappa-B kinase subunit alpha/beta (Mus musculus) (UniProt Q60680+O88351); test: Inhibition of IKK-alphabeta in mouse RAW264.7 cells assessed as reduction in LPS-induced IKK-alphabeta phosphorylation at 1 to 10 uM preincubated for 1 hr followed by LPS stimulation for 15 to 30 mins by Western blot method; assay type: cell-based
Summary of the method: (§2)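 RAW 264.7 cells, 3×10^6 per dish overnight, pretreated 1 h with 1, 5 or 10 µM, then LPS 100 ng/mL for 15 or 30 min; nuclear/cytoplasmic lysates (20–30 µg) run on 10% SDS-PAGE, immunoblotted for phospho/total proteins, GAPDH loading control, ECL, densitometry; three independent experiments.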

[4] = test system: RAW264.7; test: Inhibition of LPS-induced PI3K phosphorylation in mouse RAW264.7 cells at 1 to 10 uM preincubated for 1 hr followed by LPS stimulation for 15 to 30 mins by Western blot method; assay type: cell-based; summary of the method: as §2
[5] = target: T1, Toll-like receptor 7 (Homo sapiens) (UniProt Q9NYK1); test: Inhibition of human TLR7 expressed in HEK293 cells assessed as decrease in R848-induced NF-kappaB activation-mediated SEAP production at 5 uM after 24 hrs by Quanti-blue-based assay relative to control; assay type: cell-based
T1 sequence (whole entry): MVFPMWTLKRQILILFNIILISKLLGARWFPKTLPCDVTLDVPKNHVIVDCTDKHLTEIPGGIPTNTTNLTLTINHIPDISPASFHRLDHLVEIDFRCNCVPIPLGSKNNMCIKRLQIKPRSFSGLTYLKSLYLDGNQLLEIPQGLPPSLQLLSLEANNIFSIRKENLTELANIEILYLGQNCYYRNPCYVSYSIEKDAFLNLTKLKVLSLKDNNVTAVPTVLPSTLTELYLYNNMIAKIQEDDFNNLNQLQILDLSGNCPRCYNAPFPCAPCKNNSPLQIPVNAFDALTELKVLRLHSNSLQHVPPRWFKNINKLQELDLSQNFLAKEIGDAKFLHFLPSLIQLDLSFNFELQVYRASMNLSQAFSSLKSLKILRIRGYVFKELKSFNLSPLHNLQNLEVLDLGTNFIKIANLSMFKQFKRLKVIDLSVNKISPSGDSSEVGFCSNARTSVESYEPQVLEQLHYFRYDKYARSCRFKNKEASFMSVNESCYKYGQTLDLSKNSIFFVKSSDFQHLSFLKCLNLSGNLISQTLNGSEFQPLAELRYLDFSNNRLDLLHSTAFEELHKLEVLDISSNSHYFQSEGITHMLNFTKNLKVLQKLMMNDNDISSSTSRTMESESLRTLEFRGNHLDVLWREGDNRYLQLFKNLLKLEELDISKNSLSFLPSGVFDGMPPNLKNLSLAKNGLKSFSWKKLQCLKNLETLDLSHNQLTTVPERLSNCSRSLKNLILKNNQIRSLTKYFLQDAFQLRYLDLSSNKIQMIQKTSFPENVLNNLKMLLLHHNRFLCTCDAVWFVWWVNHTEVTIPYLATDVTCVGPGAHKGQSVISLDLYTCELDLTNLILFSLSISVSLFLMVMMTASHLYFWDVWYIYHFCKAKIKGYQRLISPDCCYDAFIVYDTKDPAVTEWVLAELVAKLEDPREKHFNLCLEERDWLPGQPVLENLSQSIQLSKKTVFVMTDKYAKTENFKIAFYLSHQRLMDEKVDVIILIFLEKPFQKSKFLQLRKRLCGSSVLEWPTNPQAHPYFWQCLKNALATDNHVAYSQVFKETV

[6] = test system: HeLa; test: Cell cycle arrest in human HeLa cells assessed as accumulation at G0/G1 phase at 20 uM after 24 hrs by propidium iodide staining based flow cytometry (reference value: 49.4%); assay type: functional; summary of the method: as §1
[7] = test system: HeLa; test: Induction of apoptosis in human HeLa cells after 24 hrs by Annexin-V FITC/propidium iodide staining based flow cytometry; assay type: functional, cell-based
Summary of the method: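 HeLa cells, 3×10^5/well, attached 24 h, then DMSO or 5, 10, 20 µM for 24 h; harvested with EDTA-free 0.25% trypsin, Annexin V-FITC/PI double stained, flow cytometry; early plus late apoptotic fractions counted; three independent experiments.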

[8] = test system: HeLa; test: Cell cycle arrest in human HeLa cells assessed as accumulation at G0/G1 phase at 10 uM after 24 hrs by propidium iodide staining based flow cytometry (reference value: 49.4%); assay type: functional; summary of the method: as §1
[9] = test system: RAW264.7; test: Inhibition of LPS-induced JNK phosphorylation in mouse RAW264.7 cells at 1 to 10 uM preincubated for 1 hr followed by LPS stimulation for 15 to 30 mins by Western blot method; assay type: cell-based; summary of the method: as §2
[10] = target: Toll-like receptor 5 (Homo sapiens) (UniProt O60602); test: Antagonist activity at human TLR5 expressed in HEK293 cells assessed as decrease in flagellin-induced NF-kappaB activation-mediated SEAP production at 10^-9 to 10^-5 M after 24 hrs by Quanti-blue-based assay; assay type: cell-based
Toll-like receptor 5 (Homo sapiens), sequence (O60602 whole entry): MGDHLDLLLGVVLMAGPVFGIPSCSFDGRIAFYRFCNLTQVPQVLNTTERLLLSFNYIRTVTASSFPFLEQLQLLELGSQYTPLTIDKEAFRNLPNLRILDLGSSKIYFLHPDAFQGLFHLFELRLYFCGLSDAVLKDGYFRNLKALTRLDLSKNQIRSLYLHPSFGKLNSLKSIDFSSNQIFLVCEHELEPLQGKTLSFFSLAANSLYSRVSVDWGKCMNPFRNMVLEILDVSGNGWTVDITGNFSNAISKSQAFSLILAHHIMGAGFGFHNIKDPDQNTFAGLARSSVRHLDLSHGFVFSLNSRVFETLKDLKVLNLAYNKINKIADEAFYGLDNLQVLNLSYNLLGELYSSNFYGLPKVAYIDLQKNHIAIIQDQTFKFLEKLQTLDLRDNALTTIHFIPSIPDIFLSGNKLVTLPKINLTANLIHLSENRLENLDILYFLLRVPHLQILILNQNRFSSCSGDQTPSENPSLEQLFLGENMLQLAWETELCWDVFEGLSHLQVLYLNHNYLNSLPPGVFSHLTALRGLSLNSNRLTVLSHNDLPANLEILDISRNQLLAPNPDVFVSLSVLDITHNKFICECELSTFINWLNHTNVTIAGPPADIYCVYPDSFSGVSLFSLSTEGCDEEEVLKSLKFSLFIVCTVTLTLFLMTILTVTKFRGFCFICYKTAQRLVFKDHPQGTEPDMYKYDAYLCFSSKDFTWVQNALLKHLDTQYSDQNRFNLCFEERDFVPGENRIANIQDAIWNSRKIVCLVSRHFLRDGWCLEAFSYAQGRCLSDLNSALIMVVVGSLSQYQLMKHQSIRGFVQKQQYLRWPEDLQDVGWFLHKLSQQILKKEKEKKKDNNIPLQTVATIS
Summary of the method: (§3)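 HEK293 cells stably carrying a human TLR plus an NF-κB-driven SEAP reporter, seeded 5×10^4/well for 24 h at 37 °C, then stimulated: Pam3CSK4 100 µg/mL (TLR1/2), Pam2CSK4 100 µg/mL, poly I:C 5 µg/mL (TLR3), LPS 20 ng/mL (TLR4), flagellin 100 ng/mL (TLR5), R848 1 µg/mL (TLR7, TLR8), CpG-ODN2006 1 µg/mL (TLR9). After 24 h with compound, supernatant mixed with QUANTI-Blue, 1 h 37 °C, OD 620 nm.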

[11] = target: T1, Toll-like receptor 7 (Homo sapiens); test: Antagonist activity at human TLR7 expressed in HEK293 cells assessed as decrease in R848-induced NF-kappaB activation-mediated SEAP production at 10^-9 to 10^-5 M after 24 hrs by Quanti-blue-based assay; assay type: cell-based; summary of the method: as §3
[12] = test system: HeLa; test: Cell cycle arrest in human HeLa cells assessed as accumulation at G0/G1 phase at 5 uM after 24 hrs by propidium iodide staining based flow cytometry (reference value: 49.4%); assay type: functional; summary of the method: as §1
[13] = target: Toll-like receptor 8 (Homo sapiens) (UniProt Q9NR97); test: Antagonist activity at human TLR8 expressed in HEK293 cells assessed as decrease in R848-induced NF-kappaB activation-mediated SEAP production at 10^-9 to 10^-5 M after 24 hrs by Quanti-blue-based assay; assay type: cell-based; summary of the method: as §3
Toll-like receptor 8 (Homo sapiens), sequence (Q9NR97 whole entry, the tested form may be a part): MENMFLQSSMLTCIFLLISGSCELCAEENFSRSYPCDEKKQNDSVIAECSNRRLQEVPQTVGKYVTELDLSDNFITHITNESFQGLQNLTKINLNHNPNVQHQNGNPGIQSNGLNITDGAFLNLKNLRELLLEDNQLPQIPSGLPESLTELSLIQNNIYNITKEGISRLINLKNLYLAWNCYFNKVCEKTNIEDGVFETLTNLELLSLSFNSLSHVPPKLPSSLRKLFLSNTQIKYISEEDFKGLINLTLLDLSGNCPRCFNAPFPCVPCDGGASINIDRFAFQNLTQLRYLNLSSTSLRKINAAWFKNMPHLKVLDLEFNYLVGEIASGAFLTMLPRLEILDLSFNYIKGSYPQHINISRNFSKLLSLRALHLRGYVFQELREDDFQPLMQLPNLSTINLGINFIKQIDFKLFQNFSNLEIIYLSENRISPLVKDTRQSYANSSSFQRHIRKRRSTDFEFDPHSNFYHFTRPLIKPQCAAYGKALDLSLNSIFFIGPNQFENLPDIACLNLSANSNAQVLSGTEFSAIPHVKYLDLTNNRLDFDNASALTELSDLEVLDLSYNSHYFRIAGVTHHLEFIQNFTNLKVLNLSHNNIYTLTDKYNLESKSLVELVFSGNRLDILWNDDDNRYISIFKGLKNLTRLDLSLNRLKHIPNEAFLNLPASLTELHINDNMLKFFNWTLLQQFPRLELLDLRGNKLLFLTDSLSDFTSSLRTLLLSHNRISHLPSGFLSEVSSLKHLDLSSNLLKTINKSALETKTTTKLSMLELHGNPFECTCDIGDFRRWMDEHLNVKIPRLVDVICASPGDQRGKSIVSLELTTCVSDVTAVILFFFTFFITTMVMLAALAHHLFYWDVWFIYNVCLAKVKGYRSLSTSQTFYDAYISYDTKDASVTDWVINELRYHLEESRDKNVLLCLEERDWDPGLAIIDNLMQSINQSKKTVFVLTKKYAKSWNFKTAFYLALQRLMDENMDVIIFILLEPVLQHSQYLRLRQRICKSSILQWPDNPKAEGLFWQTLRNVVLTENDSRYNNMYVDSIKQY

[14] = target: Proto-oncogene tyrosine-protein kinase Src (Homo sapiens) (UniProt P12931); test: Inhibition of wild-type human partial length SRC (L240 to L536 residues) expressed in bacterial expression system assessed as residual activity at 10 uM by Kinomescan method relative to control
Proto-oncogene tyrosine-protein kinase Src (Homo sapiens), sequence (P12931 2-536 limits assumed): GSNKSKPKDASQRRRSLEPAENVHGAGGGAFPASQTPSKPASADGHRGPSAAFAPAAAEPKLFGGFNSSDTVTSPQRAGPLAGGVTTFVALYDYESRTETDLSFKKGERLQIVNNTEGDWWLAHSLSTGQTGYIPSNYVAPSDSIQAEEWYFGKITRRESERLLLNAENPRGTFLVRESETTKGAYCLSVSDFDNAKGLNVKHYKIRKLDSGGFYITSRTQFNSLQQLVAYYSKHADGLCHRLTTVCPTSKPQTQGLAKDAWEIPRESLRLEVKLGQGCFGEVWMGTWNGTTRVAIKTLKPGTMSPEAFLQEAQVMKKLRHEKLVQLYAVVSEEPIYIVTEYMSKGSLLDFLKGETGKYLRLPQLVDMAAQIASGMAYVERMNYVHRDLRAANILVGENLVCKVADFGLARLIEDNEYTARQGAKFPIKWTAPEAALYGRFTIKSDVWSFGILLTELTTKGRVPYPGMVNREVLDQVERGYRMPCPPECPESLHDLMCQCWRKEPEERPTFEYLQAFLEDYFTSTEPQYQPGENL

inhibition [2]: inactive | inhibition [3]: Active | inhibition [5]: 99.6% | inhibition [10]: Active | inhibition [11]: Active | inhibition [13]: Active | Activity [14]: 75%
SMILES: O=C(NNC(=O)c1csc(-c2ccc(Cl)cc2Cl)n1)c1ccccn1
Activity [1]: 13.8% | inhibition [4]: Active | Activity [6]: 67% | Activity [7]: Dose-dependent effect | Activity [8]: 54.7% | inhibition [9]: inactive | Activity [12]: 37.8%
